Test results reported in ChEMBL document CHEMBL4350976, “Sequence modification of heptapeptide selected by phage display as homing device for HT-29 colon cancer cells to improve the anti-tumour activity of drug delivery systems” (Eur J Med Chem, 2019).
Where a SMILES comes first, the peptide text is derived from it. [ ]: non-standard residue; d: D form. The star is where a group is joined. X1 = COc1cccc2c1C(=O)c1c(O)c3c(c(O)c1C2=O)C[C@@](O)(/C(C)=N/OCC(=O)*)C[C@@H]3O[C@H]1C[C@H](N)[C@H](O)[C@H](C)O1; Phe(4-Cl) = N[C@@H](Cc1ccc(Cl)cc1)C(=O)O

Legend:
[1] = Solubility of compound; type: physicochemical
[2] = Drug uptake in human HT-29 cells assessed as increase in fluorescence intensity at 6.25 to 100 uM incubated for 3 hrs by flow cytometry; type: ADME, cell-based; conditions: ht-29, 3 h
Summary of the method: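 HT-29 cells were incubated for 3 h with conjugates at 6.25–100 µM. Cellular uptake of Dau fluorescence was measured by flow cytometry, in duplicate.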

[3] = Retention time of the compound using 0.1% TFA in water and 0.1% TFA in acetonitrile-water (80:20 v/v) as eluents by RP-HPLC analysis; type: physicochemical
Summary of the method: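 Analytical RP-HPLC. Eluent A was 0.1% TFA in water and eluent B was 0.1% TFA in acetonitrile-water (80:20, v/v). Gradient: 0% B held to 5 min, then to 90% B at 50 min. Flow 1 mL/min, detection at 220 nm. The column was a Phenomenex Aeris Peptide XB-C18 (250×4.6 mm, 3.6 μm) or a Nucleosil C18 (5 μm, 100 Å, 250×4.6 mm), depending on the conjugate series.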

[4] = test system: HT-29; assay: Cytotoxicity against human HT-29 cells assessed as reduction in cell viability by measuring decrease in fluorescence intensity at 100 uM incubated for 3 hrs by flow cytometry; type: cell-based; conditions: ht-29, 3 h
[5] = Stability in 2.5% fetal bovine serum containing medium at 30 uM measured after 24 hrs by LC/MS analysis; type: ADME, cell-free, Bos taurus; conditions: cattle
Summary of the method: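 Conjugates (30 μM) were incubated at 37 °C in medium containing 2.5% FBS. Samples were taken at 0, 3, 6 and 24 h, quenched with acetic acid, lyophilised, desalted on C18 spin columns and analysed by LC-MS. Cleavage products were identified by mass.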

[6] = Drug metabolism in rat liver lysosomes homogenate assessed as Dau-containing metabolite formation at 0.05 ug/ul after 24 hrs by LC-MS analysis; type: ADME, subcellular, Lysosome; conditions: tissue homogenate
Summary of the method: (§1)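 Conjugates and rat liver lysosomal homogenate were each used at 0.05 µg/µL. Samples were taken at 0, 1, 3, 6 and 24 h. Metabolites were identified by LC-MS on a C18 column with a formic acid/acetonitrile gradient.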

[7] = Stability in serum free medium at 30 uM incubated for 3 hrs by LC/MS analysis
Summary of the method: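 Conjugates (30 μM) were incubated at 37 °C in serum-free medium. Samples were taken at 0 and 3 h, quenched with acetic acid, lyophilised, desalted on C18 spin columns and analysed by LC-MS.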

[8] = Drug metabolism in rat liver lysosomes homogenate assessed as increase in Dau = Aoa-Leu-OH metabolite formation at 0.05 ug/ul after 1 hr by LC-MS analysis; type: ADME, subcellular, Lysosome; conditions: tissue homogenate; summary of the method: as §1
[9] = test system: HT-29; assay: Cytostatic activity against human HT-29 cells preincubated for 24 hrs under serum free condition followed by compound washout and further incubation for 48 hrs in presence of serum by MTT assay; type: functional, cell-based
Summary of the method: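 HT-29 cells were exposed to the compound for 24 h, washed, and kept a further 48 h. Viability was read by MTT. Absorbances were normalized to untreated controls and fitted by nonlinear regression to dose-response curves to give IC50.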

[10] = Drug uptake in human HT-29 cells assessed as increase in fluorescence intensity at 25 uM incubated for 3 hrs by flow cytometry; type: ADME, cell-based; conditions: ht-29, 3 h
[11] = Drug uptake in human HT-29 cells at 100 uM incubated for 3 hrs by flow cytometry relative to control; type: ADME, cell-based; conditions: ht-29, 3 h
Summary of the method: (§2)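 HT-29 cells were exposed to 100 µM conjugate for 3 h. Flow cytometry recorded the percentage of Dau-positive cells and the mean fluorescence intensity, in duplicate.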

[12] = Drug uptake in human HT-29 cells at 100 uM incubated for 3 hrs by flow cytometry; type: ADME, cell-based; conditions: ht-29, 3 h; summary of the method: as §2

solubility [1] | Drug uptake [2] | Retention time [3] | Stability [5] | Drug metabolism [6] | Drug metabolism [8] | IC50 [9] | Drug uptake [10] | Drug uptake [11] | Drug uptake [12] | SMILES | Activity [4] | Stability [7]
Soluble | Active | 31.3 to 34 min | Stable | Metabolite_Detected | Metabolite_Detected | 3.6 µM |  |  |  | COc1cccc2c1C(=O)c1c(O)c3c(c(O)c1C2=O)C[C@@](O)(/C(C)=N/OCC(=O)N[C@@H](CC(C)C)C(=O)N[C@@H](CCCNC(=N)N)C(=O)N[C@@H](CCCNC(=N)N)C(=O)N[C@@H](Cc1ccc(O)cc1)C(=O)N[C@H](C(=O)N[C@@H](Cc1cnc[nH]1)C(=O)N[C@@H](CC(C)C)C(=O)N[C@@H](Cc1ccc(Cl)cc1)C(=O)N[C@@H](Cc1ccc(O)cc1)C(=O)N[C@@H](C)C(=O)N[C@H](C(N)=O)[C@@H](C)O)C(C)C)C[C@@H]3O[C@H]1C[C@H](N)[C@H](O)[C@H](C)O1 (X1-LRRYVHL[Phe(4-Cl)]YAT-NH2) | Toxic | Stable
Soluble | Active | 30.7 to 32.3 min | Stable | Metabolite_Detected | Metabolite_Detected | 3.2 µM |  |  |  | COc1cccc2c1C(=O)c1c(O)c3c(c(O)c1C2=O)C[C@@](O)(/C(C)=N/OCC(=O)N[C@@H](CC(C)C)C(=O)N[C@@H](CCCNC(=N)N)C(=O)N[C@@H](CCCNC(=N)N)C(=O)N[C@@H](Cc1ccc(O)cc1)C(=O)N[C@H](C(=O)N[C@@H](Cc1cnc[nH]1)C(=O)N[C@@H](CC(C)C)C(=O)N[C@@H](Cc1ccccc1)C(=O)N[C@@H](Cc1ccc(O)cc1)C(=O)N[C@@H](CC(C)C)C(=O)N[C@H](C(N)=O)[C@@H](C)O)C(C)C)C[C@@H]3O[C@H]1C[C@H](N)[C@H](O)[C@H](C)O1 (X1-LRRYVHLFYLT-NH2) |  | Stable
 |  | 28.6 to 31.3 min | Stable |  |  | 24.1 to 27.9 µM | Active | 80% |  | COc1cccc2c1C(=O)c1c(O)c3c(c(O)c1C2=O)C[C@@](O)(/C(C)=N/OCC(=O)N[C@@H](CC(C)C)C(=O)N[C@@H](CCCNC(=N)N)C(=O)N[C@@H](CCCNC(=N)N)C(=O)N[C@@H](Cc1ccc(O)cc1)C(=O)N[C@H](C(=O)N[C@@H](Cc1cnc[nH]1)C(=O)N[C@@H](CC(C)C)C(=O)N[C@@H](C)C(=O)N[C@@H](Cc1ccc(O)cc1)C(=O)N[C@@H](C)C(=O)N[C@H](C(N)=O)[C@@H](C)O)C(C)C)C[C@@H]3O[C@H]1C[C@H](N)[C@H](O)[C@H](C)O1 (X1-LRRYVHLAYAT-NH2) |  | Stable
 |  | 28 to 30.7 min |  |  |  | 70.9 µM |  |  | Active | COc1cccc2c1C(=O)c1c(O)c3c(c(O)c1C2=O)C[C@@](O)(/C(C)=N/OCC(=O)N[C@@H](CC(C)C)C(=O)N[C@@H](CCCNC(=N)N)C(=O)N[C@@H](CCCNC(=N)N)C(=O)N[C@@H](Cc1ccc(O)cc1)C(=O)N[C@H](C(=O)N[C@@H](Cc1cnc[nH]1)C(=O)N[C@@H](CC(C)C)C(=O)NCC(=O)N[C@@H](Cc1ccc(O)cc1)C(=O)N[C@@H](C)C(=O)N[C@@H](C)C(N)=O)C(C)C)C[C@@H]3O[C@H]1C[C@H](N)[C@H](O)[C@H](C)O1 (X1-LRRYVHLGYAA-NH2) |  | 
 |  | 27.2 to 29.9 min |  |  |  | > 100 µM |  |  | Active | COc1cccc2c1C(=O)c1c(O)c3c(c(O)c1C2=O)C[C@@](O)(/C(C)=N/OCC(=O)N[C@@H](CC(C)C)C(=O)N[C@@H](CCCNC(=N)N)C(=O)N[C@@H](CCCNC(=N)N)C(=O)N[C@@H](Cc1ccc(O)cc1)C(=O)N[C@H](C(=O)N[C@@H](Cc1cnc[nH]1)C(=O)N[C@@H](C)C(=O)NCC(=O)N[C@@H](Cc1ccc(O)cc1)C(=O)N[C@@H](C)C(=O)N[C@H](C(N)=O)[C@@H](C)O)C(C)C)C[C@@H]3O[C@H]1C[C@H](N)[C@H](O)[C@H](C)O1 (X1-LRRYVHAGYAT-NH2) |  | 
